Laboratory results: ChEMBL document CHEMBL1157652, “Chemical biology studies on norrisolide” (Bioorg Med Chem, 2010)
The source made the active and inactive calls. No cut-off for these calls is given here.

What was measured:
NRK [1] = experiment: Golgi-disturbing activity in golgi apparatus of rat NRK cells assessed as fusion of golgi membrane fusion with endoplasmic reticulum at 7 uM after 60 mins by Hoechst 3342 staining-based immunofluorescence microscopy; format: functional, cell-based
Outline: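 Agent applied for 60 min at 37 °C, with a DMSO control. Golgi read by immunofluorescence: rabbit mannosidase II primary, Alexa Fluor 594 secondary, Hoechst DNA stain, 60× fluorescence microscopy.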

NRK [2] = experiment: Golgi-disturbing activity in golgi apparatus of rat NRK cells assessed as golgi fragmentation measured after 60 mins following drug washout by Hoechst 3342 staining-based immunofluorescence microscopy; format: functional, cell-based
NRK [3] = experiment: Golgi-disturbing activity in golgi apparatus of rat NRK cells assessed as golgi vesiculation after 60 mins by Hoechst 3342 staining-based immunofluorescence microscopy; format: functional, cell-based
Outline: (§1)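 NRK cells grown in alpha MEM with 10% FCS, 2 mM glutamine and 25 mM Hepes pH 7.4 on coated coverslips. Compound at 30 µM working concentration (DMSO vehicle control) for 60 min at 37 °C. Cells then immunostained for mannosidase II with Alexa 594 secondary and Hoechst for nuclei, and scored by fluorescence microscopy at 60×.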

NRK [4] = experiment: Golgi-disturbing activity in golgi apparatus of rat NRK cells assessed as reversible golgi fragmentation after 60 mins by Hoechst 3342 staining-based immunofluorescence microscopy; format: functional, cell-based
Outline: (§2)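 After 1 h compound exposure (30 µM, 37 °C), NRK cells were either fixed directly or washed four times with PBS and kept in fresh complete medium at 37 °C (90 min per methods) before mannosidase II/Hoechst immunofluorescence to judge recovery of Golgi structure.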

NRK [5] = experiment: Golgi-disturbing activity in golgi apparatus of rat NRK cells assessed as partial golgi vesiculation after 60 mins by Hoechst 3342 staining-based immunofluorescence microscopy; format: functional, cell-based; outline: as §1
NRK [6] = experiment: Golgi-disturbing activity in golgi apparatus of rat NRK cells assessed as microtubule depolymerization-associated golgi fragmentation at 30 uM after 60 mins by Hoechst 3342 staining-based immunofluorescence microscopy; format: functional, cell-based; outline: as §1
NRK [7] = experiment: Golgi-disturbing activity in golgi apparatus of rat NRK cells assessed as complete golgi vesiculation without fusion with endoplasmic reticulum at 30 uM after 60 mins by Hoechst 3342 staining-based immunofluorescence microscopy; format: functional, cell-based; outline: as §1
NRK [8] = experiment: Golgi-disturbing activity in golgi apparatus of rat NRK cells assessed as golgi fragmentation after 60 mins by Hoechst 3342 staining-based immunofluorescence microscopy in presence of PKD inhibitor H89; format: functional, cell-based
Outline: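 NRK cells were pretreated with H-89 (20 µM) for 30 min, then incubated with compound for 1 h at 37 °C. Golgi was read by mannosidase II immunofluorescence with Hoechst counterstain.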

NRK [9] = experiment: Golgi-disturbing activity in golgi apparatus of rat NRK cells assessed as golgi fragmentation after 60 mins by Hoechst 3342 staining-based immunofluorescence microscopy; format: functional; outline: as §1
NRK [10] = experiment: Golgi-disturbing activity in golgi apparatus of rat NRK cells assessed as irreversible golgi fragmentation after 60 mins by Hoechst 3342 staining-based immunofluorescence microscopy; format: functional, cell-based; outline: as §2
[11] = Drug localization in golgi apparatus of rat NRK cells after 10 mins by immunofluorescence microscopy; format: ADME, cell-based
Outline: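 Live NRK cells incubated with fluorescent probe for 10 min and imaged for Golgi-like perinuclear staining. For colocalization, cells were mildly fixed (2% formaldehyde, 90 s), immunostained for mannosidase II, then given probe at 25 μM for 30 min before mounting. Coumarin read at excitation 370 nm, emission 460 nm.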

NRK [12] = experiment: Golgi-disturbing activity in golgi apparatus of rat NRK cells assessed as reversible golgi vesiculation after 60 mins by Hoechst 3342 staining-based immunofluorescence microscopy; format: functional, cell-based; outline: as §2
NRK [13] = experiment: Golgi-disturbing activity in golgi apparatus of rat NRK cells assessed as transport of GFP-fused VSV G protein from fragmented golgi to plasma membrane after 60 mins by protein transport assay; format: functional, cell-based
Outline: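 After transfection with tsO45 VSV-G-GFP, NRK cells were held at 40 °C for 20 h, then at 20 °C for 2 h with cycloheximide to hold VSV-G in the Golgi. Cells were then incubated with compound (30 µM working) or DMSO and shifted to 32 °C for 1 h. Arrival at the plasma membrane was imaged by fluorescence microscopy.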

NRK [14] = experiment: Golgi-disturbing activity in golgi apparatus of rat NRK cells assessed as transport of GFP-fused VSV G protein from endoplasmic reticulum to golgi after 60 mins by protein transport assay; format: functional, cell-based
Outline: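 NRK cells were transfected with tsO45 VSV-G-GFP using FuGene 6 and held at 40 °C for 20 h to arrest VSV-G in the ER. They were treated with compound (30 µM working) or DMSO for 1 h, then moved to 20 °C for 2 h with cycloheximide. VSV-G entry into the Golgi was judged by fluorescence microscopy against the Golgi marker.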

NRK [15] = experiment: Golgi-disturbing activity in golgi apparatus of rat NRK cells assessed as microtubule depolymerization-associated golgi fragmentation after 60 mins by Hoechst 3342 staining-based immunofluorescence microscopy
NRK [16] = experiment: Golgi-disturbing activity in golgi apparatus of rat NRK cells assessed as enhancement of nocodazole-induced golgi fragmentation after 60 mins by Hoechst 3342 staining-based immunofluorescence microscopy; format: functional, cell-based
Outline: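 NRK cells were pretreated with nocodazole (30 µM) for 60 min, then given compound for a further 60 min. Golgi was visualized by mannosidase II immunofluorescence with Hoechst nuclear stain.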

| Structure (SMILES) | Activity (NRK [2]) | Activity (NRK [4]) | Activity (NRK [5]) | other results |
| --- | --- | --- | --- | --- |
| C[C@H]1CCC/C=C/[C@@H]2C[C@H](O)C[C@H]2[C@H](O)/C=C/C(=O)O1 | – | – | – | Activity (NRK [1]): Active |
| CC1(C)CCC[C@]2(C)[C@@H](OC(=O)c3ccc(OCC4CC4)cc3OCC3CC3)CC[C@@H]12 | Active | – | – | Activity (NRK [3]): Active |
| C=C([C@H]1[C@H]2CC(=O)O[C@H]2O[C@@H]1C(C)=O)C(C)(C)C | inactive | inactive | inactive | – |
| C=C([C@@H]1[C@@H](OC(C)=O)O[C@@H]2OC(=O)C[C@@H]21)C(C)(C)C | inactive | inactive | inactive | – |
| C=C([C@H]1[C@H]2CC(=O)O[C@H]2O[C@@H]1CO)[C@H]1CC[C@H]2C(C)(C)CCC[C@]12C | – | Active | Active | – |
| CC(=O)O[C@H]1O[C@@H]2OC(=O)C[C@@H]2[C@H]1OCc1ccccc1 | inactive | inactive | inactive | – |
| CC(=O)[C@H]1O[C@@H]2OC(=O)C[C@@H]2[C@H]1OCc1ccccc1 | inactive | inactive | inactive | – |
| COC(=O)Nc1nc2cc(C(=O)c3cccs3)ccc2[nH]1 | – | – | – | Activity (NRK [6]): Active |
| C=C1CCC[C@H]2[C@](C)(CC3=C(O)C(=O)C=C(OC)C3=O)[C@@H](C)CC[C@]12C | – | – | – | Activity (NRK [7]): Active; Activity (NRK [8]): inactive; Activity (NRK [9]): Active; Activity (NRK [10]): Active |
| CN(C)c1ccc2c(CC(=O)NCC#Cc3cc(C(=O)O[C@H]4CC[C@H]5C(C)(C)CCC[C@]45C)c(OCC4CC4)cc3OCC3CC3)cc(=O)oc2c1 | – | – | – | Drug uptake [11]: Active; Activity (NRK [12]): Active; Activity (NRK [3]): Active |
| COc1ccc(C(=O)O[C@H]2CC[C@H]3C(C)(C)CCC[C@]23C)c(OC)c1 | – | Active | – | Activity (NRK [3]): Active |
| C=C([C@H]1[C@H]2CC(=O)O[C@H]2O[C@@H]1COC(=O)Cc1cc(=O)oc2cc(N(C)C)ccc12)[C@H]1CC[C@H]2C(C)(C)CCC[C@]12C | – | – | – | Drug uptake [11]: Active; Activity (NRK [9]): Active |
| C=C([C@@H]1[C@@H](OC(C)=O)O[C@@H]2OC(=O)C[C@@H]21)[C@H]1CC[C@H]2C(C)(C)CCC[C@]12C | – | – | – | Activity (NRK [13]): Active; Activity (NRK [14]): inactive; Activity (NRK [15]): Active; Activity (NRK [16]): Active; Activity (NRK [8]): Active |
| C=C([C@H]1[C@H]2CC(=O)O[C@H]2O[C@@H]1C(C)=O)[C@H]1CC[C@H]2C(C)(C)CCC[C@]12C | – | Active | Active | – |
